Results from different studies.
Protocols differ between the studies behind these lines.
Cell line: CCRF-CEM
Read-out: cell growth or viability

COC(=O)c1cc(CCc2ccccc2OC)sc1N  IC50 (48 h): 1.2 µM
O=C(CN1C(=O)SC(=Cc2ccccc2)C1=O)Nc1ccc(Cl)cc1C(F)(F)F  IC50 (MTT; 48 h): 47.5 µM
COC(=O)c1cc(-c2cc(OC)ccc2OC)sc1N  IC50 (48 h): 30 µM
O=C1NCCc2[nH]c(-c3ccncc3)cc21  IC50: 2.5 µM
COc1ccc(OC)c(CCc2cc(C#N)c(N)s2)c1  IC50 (48 h): 0.035 µM
O=C(CN1C(=O)SC(=Cc2ccccc2)C1=O)Nc1nc2c(Cl)cccc2s1  IC50 (MTT; 48 h): 35.1 µM
O=C1C(=Cc2ccccc2)CN(C(=O)CCCCCCC(=O)N2CC(=Cc3ccccc3)C(=O)C(=Cc3ccccc3)C2)CC1=Cc1ccccc1  IC50 (72 h): 2.28 µM
CCC[C@H](Nc1nc(-c2ccc(NC(=O)NCC)c(OC)c2)ncc1C)c1cccnc1  IC50 (fluorescence; 72 h): 0.0036 µM
COc1cc(OC)cc(C(=O)c2cc3c(-c4ccccc4)c(O)ccc3o2)c1  IC50 (72 h): 9.6 µM
O=C1C(=Cc2ccccc2)CN(C(=O)CC(=O)N2CC(=Cc3ccccc3)C(=O)C(=Cc3ccccc3)C2)CC1=Cc1ccccc1  IC50 (72 h): 0.2 µM
CCOC(=O)c1cc(CCc2ccccc2OC)sc1N  IC50 (48 h): 20 µM
O=C1C(=Cc2ccccc2)CN(C(=O)CCCC(=O)N2CC(=Cc3ccccc3)C(=O)C(=Cc3ccccc3)C2)CC1=Cc1ccccc1  IC50 (72 h): 2.03 µM
COc1cccc(C(=O)c2cc3c(-c4ccccc4)c(OC)ccc3o2)c1  IC50 (72 h): 5.4 µM
O=C(CN1C(=O)SC(=Cc2ccc(F)cc2)C1=O)Nc1ccc(Cl)cc1C(F)(F)F  IC50 (MTT; 48 h): 38 µM
COc1cccc2c1C(=O)c1c(O)c3c(c(O)c1C2=O)C[C@@](O)(C(=O)CO)C[C@@H]3O[C@H]1C[C@H](N)[C@H](O)[C@H](C)O1  IC50 (resazurin; 72 h): 0.01 µM
CC(=O)O[C@H]1C(=O)[C@@]2(C)[C@H]([C@H](OC(=O)c3ccccc3)[C@]3(O)C[C@H](OC(=O)[C@H](O)[C@@H](NC(=O)c4ccccc4)c4ccccc4)C(C)=C1C3(C)C)[C@]1(OC(C)=O)CO[C@@H]1C[C@@H]2O  IC50 (MTT; 48 h): 0.31 µM
COc1cc(OC)cc(C(=O)c2cc3c(-c4ccccc4)c(OC)ccc3o2)c1  IC50 (72 h): > 50 µM
CCOC(=O)c1cc(CCc2ccc(OC)cc2)sc1N  IC50 (48 h): 1.9 µM
COc1ccccc1C(=O)c1cc2c(-c3ccccc3)c(O)ccc2o1  IC50 (72 h): 19 µM
CCOC(=O)c1c(N)sc(CCc2cc(OC)ccc2OC)c1C(=O)OCC  IC50 (48 h): 20 µM
COc1ccccc1C(=O)c1cc2c(-c3ccccc3)c(OC)ccc2o1  IC50 (72 h): > 50 µM
COc1ccc(CCc2cc(C#N)c(N)s2)cc1  IC50 (48 h): 7.2 µM
